Experimental data taken from article PMC11564230 (Clinical Drug Investigation, 2024).

What was measured:
[1] = Clinical single-dose pharmacokinetics of insulin icodec in serum; format: in vivo, human; conditions: T2DM, single s.c. dose 175 U icodec
Method in brief: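 T2DM adults (18–64 y, metformin ± one OAD, 80–120 kg, HbA1c 6.0–8.5%) in a randomised, double-blind, three-period crossover. Single s.c. dose of 700 U/mL product; washout 6–9 weeks. Serum sampled pre-dose to 840 h, clotted 30 min at RT, spun 1500g 10 min 4 °C, stored −20 °C; validated LOCI. Log Cmax fitted by linear model (treatment, period, participant fixed); tmax descriptive.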

[2] = Safety in the clinical study; format: in vivo, human; conditions: for AEs of severity Mild, % / AEs of severity Moderate, % / AEs of severity Severe, % / AEs with outcome Recovered/resolved, % / AEs with outcome Recovering/resolving, % / AEs with relationship to study product Possible, % / AEs with relationship to study product Probable, % / AEs with relationship to study product Unlikely, % / Decreased appetite, % / Gastrointestinal disorders (SOC), % / General disorders and administration site conditions (SOC), % / Headache, % / Metabolism and nutrition disorders (SOC), % / Nausea, % / Nervous system disorders (SOC), % / Serious AEs, % / Vomiting, % / Treatment emergent AEs, %: percent of individuals; for Overall tolerability in the clinical study: T2DM
Method in brief: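 Adverse events and hypoglycaemia recorded continuously; treatment-emergent if from dosing to 35 days post-dose. Hypoglycaemia was BG-confirmed (BG < 2.8 mmol/L, i.e. PG < 3.1 mmol/L) or severe (needing assistance). Antibody samples taken pre-dose and at days 14, 28 and 35; validated assays. Anti-icodec-positive samples tested for human insulin cross-reactivity. Descriptive statistics.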

[3] = insulin-naïve T2DM, phase 3 ONWARDS 1 and 3; cited from earlier work
[4] = Clinical single-dose pharmacokinetics of semaglutide in plasma; format: in vivo, human; conditions: T2DM, single s.c. dose 0.5 mg semaglutide
Method in brief: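 Same crossover design in T2DM adults: single s.c. dose of 1 mg/mL (243 nmol/mL) product, 6–9 week washout. EDTA plasma drawn pre-dose to 840 h (35 days), kept on ice 10 min, spun 1500g 10 min 4 °C, stored −20 °C. Measured by validated LC-MS/MS. Log-transformed Cmax analysed by linear normal model with treatment, period and participant as fixed effects.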

[5] = number of events, treatment emergent

insulin icodec
Maximum concentration after single dose (Cmax,SD,Icodec), LS mean ([1]; serum, LS mean, N 30/28): 95 nM | Median time to maximum icodec concentration after single dose (tmax,SD,Icodec) ([1]; median): 24 h | Treatment-emergent BG confirmed hypoglycaemic episodes ([2]; BG < 2.8 mmol/L, PG < 3.1 mmol/L, single s.c. dose, until 35 days after dose): three | Participants positive for anti-icodec antibodies at least once during the study ([2]; assessed following IcoSema and icodec administration): 13 participants | AEs of severity Mild, E [2, 5]: 23 | AEs of severity Moderate, E [2, 5]: 6 | AEs of severity Severe, E [2, 5]: 1 | AEs with outcome Recovered/resolved, E [2, 5]: 30 | AEs with outcome Recovering/resolving, E [2, 5]: 0 | AEs with relationship to study product Possible, E [2, 5]: 14 | AEs with relationship to study product Probable, E [2, 5]: 4 | AEs with relationship to study product Unlikely, E [2, 5]: 12 | Decreased appetite, E [2, 5]: 3 | Gastrointestinal disorders (SOC), E [2, 5]: 5 | General disorders and administration site conditions (SOC), E [2, 5]: 2 | Headache, E [2, 5]: 5 | Metabolism and nutrition disorders (SOC), E [2, 5]: 3 | Nausea, E [2, 5]: 0 | Nervous system disorders (SOC), E [2, 5]: 5 | Serious AEs, E [2, 5]: 1 | Vomiting, E [2, 5]: 0 | Treatment emergent AEs, E ([2]; number of events, until 35 days after dosing): 30 | Participants positive for anti-icodec antibodies cross-reacting to human insulin at least once ([2]; of the anti-icodec antibody positive participants): 12 participants | AEs of severity Mild, % ([2]; treatment emergent): (42.9) % | AEs of severity Moderate, % ([2]; treatment emergent): (17.9) % | AEs of severity Severe, % ([2]; treatment emergent): (3.6) % | AEs with outcome Recovered/resolved, % ([2]; treatment emergent): (53.6) % | AEs with outcome Recovering/resolving, % ([2]; treatment emergent): (0.0) % | AEs with relationship to study product Possible, % ([2]; treatment emergent): (28.6) % | AEs with relationship to study product Probable, % ([2]; treatment emergent): (10.7) % | AEs with relationship to study product Unlikely, % ([2]; treatment emergent): (32.1) % | Decreased appetite, % ([2]; treatment emergent): (10.7) % | Gastrointestinal disorders (SOC), % ([2]; treatment emergent): (14.3) % | General disorders and administration site conditions (SOC), % ([2]; treatment emergent): (7.1) % | Headache, % ([2]; treatment emergent): (14.3) % | Metabolism and nutrition disorders (SOC), % ([2]; treatment emergent): (10.7) % | Nausea, % ([2]; treatment emergent): (0.0) % | Nervous system disorders (SOC), % ([2]; treatment emergent): (14.3) % | Serious AEs, % ([2]; treatment emergent): (3.6) % | Vomiting, % ([2]; treatment emergent): (0.0) % | Treatment emergent AEs, % ([2]; until 35 days after dosing): (53.6) % | Overall tolerability in the clinical study ([2]; single s.c. dose): well-tolerated | Rate of clinically significant or severe hypoglycaemia [3]: < 1 episode per patient-year of exposure

insulin degludec
Rate of clinically significant or severe hypoglycaemia [3]: < 1 episode per patient-year of exposure

CC[C@H](C)[C@H](NC(=O)[C@H](Cc1ccccc1)NC(=O)[C@H](CCC(=O)O)NC(=O)[C@H](CCCCNC(=O)COCCOCCNC(=O)COCCOCCNC(=O)CC[C@H](NC(=O)CCCCCCCCCCCCCCCCC(=O)O)C(=O)O)NC(=O)[C@H](C)NC(=O)[C@H](C)NC(=O)[C@H](CCC(N)=O)NC(=O)CNC(=O)[C@H](CCC(=O)O)NC(=O)[C@H](CC(C)C)NC(=O)[C@H](Cc1ccc(O)cc1)NC(=O)[C@H](CO)NC(=O)[C@H](CO)NC(=O)[C@@H](NC(=O)[C@H](CC(=O)O)NC(=O)[C@H](CO)NC(=O)[C@@H](NC(=O)[C@H](Cc1ccccc1)NC(=O)[C@@H](NC(=O)CNC(=O)[C@H](CCC(=O)O)NC(=O)C(C)(C)NC(=O)[C@@H](N)Cc1cnc[nH]1)[C@@H](C)O)[C@@H](C)O)C(C)C)C(=O)N[C@@H](C)C(=O)N[C@@H](Cc1c[nH]c2ccccc12)C(=O)N[C@@H](CC(C)C)C(=O)N[C@H](C(=O)N[C@@H](CCCNC(=N)N)C(=O)NCC(=O)N[C@@H](CCCNC(=N)N)C(=O)NCC(=O)O)C(C)C [Semaglutide, semaglutide]
Maximum concentration after single dose (Cmax,SD,Semaglutide), LS mean ([4]; plasma, LS mean, N 30/28): 8 nM | Median time to maximum semaglutide concentration after single dose (tmax,SD,Semaglutide) ([4]; median): 84 h | Participants positive for anti-semaglutide antibodies ([2]; assessed following IcoSema administration): No participants were positive | AEs of severity Mild, % ([2]; treatment emergent): (57.1) % | AEs of severity Moderate, % ([2]; treatment emergent): (17.9) % | AEs of severity Severe, % ([2]; treatment emergent): (0.0) % | AEs with outcome Recovered/resolved, % ([2]; treatment emergent): (60.7) % | AEs with outcome Recovering/resolving, % ([2]; treatment emergent): (0.0) % | AEs with relationship to study product Possible, % ([2]; treatment emergent): (28.6) % | AEs with relationship to study product Probable, % ([2]; treatment emergent): (42.9) % | AEs with relationship to study product Unlikely, % ([2]; treatment emergent): (21.4) % | Decreased appetite, % ([2]; treatment emergent): (17.9) % | Gastrointestinal disorders (SOC), % ([2]; treatment emergent): (42.9) % | General disorders and administration site conditions (SOC), % ([2]; treatment emergent): (14.3) % | Headache, % ([2]; treatment emergent): (7.1) % | Metabolism and nutrition disorders (SOC), % ([2]; treatment emergent): (21.4) % | Nausea, % ([2]; treatment emergent): (21.4) % | Nervous system disorders (SOC), % ([2]; treatment emergent): (17.9) % | Serious AEs, % ([2]; treatment emergent): (0.0) % | Vomiting, % ([2]; treatment emergent): (7.1) % | Treatment emergent AEs, % ([2]; until 35 days after dosing): (60.7) % | Overall tolerability in the clinical study ([2]; single s.c. dose): well-tolerated
